Legend:
[1] = tested on: Hemozoin; test: Inhibition of beta-hematin formation assessed as reduction in hemozoin formation incubated for 20 hrs by NP40 detergent-mediated assay
How it was run: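 In vitro β-hematin formation assay buffered at acidic pH 4.8 to mimic the parasite digestive vacuole. IC50 is the mean of experiments run in technical triplicate.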

[2] = tested on: HeLa; test: Cytotoxicity against human HeLa cells assessed as reduction in cell viability at 20 uM incubated for 48 hrs by FACS analysis; assay type: cell-based
[3] = tested on: Plasmodium falciparum; test: Antimalarial activity against Plasmodium falciparum 3D7 infected in human Erythrocyte assessed as reduction in plasmodial growth incubated for 48 hrs by FACS analysis; assay type: functional, organism-based; conditions: 3D7, Erythrocyte
How it was run: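 Dose-response IC50 against P. falciparum 3D7. Only compounds that reduced parasite viability below 10% in a 20 μM, 48 h single-concentration screen were tested. IC50 is the mean of experiments run in technical triplicate.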

[4] = tested on: Plasmodium falciparum; test: Antimalarial activity against Plasmodium falciparum 3D7 infected in human Erythrocyte assessed as plasmodial growth at 20 uM incubated for 48 hrs by FACS analysis relative to control; assay type: functional

Structure (SMILES) | IC50 [1] | IC50 ([1]; read-out: IC50) [µM] | Activity [2] | IC50 [3] [µM] | Activity [4] [%]
Clc1ccc(-c2nc(-c3ccccc3)c(-c3ccccc3)[nH]2)cc1 | Not Active |  | Non-Toxic |  | 
COc1ccc(-c2nc(-c3ccccc3)c(-c3ccccc3)[nH]2)cc1 |  | 48.1 | Non-Toxic |  | 
Cc1ccc(-c2nc(-c3ccccc3)c(-c3ccccc3)[nH]2)cc1 |  | 156 | Non-Toxic |  | 
Cc1ccccc1-c1nc(-c2ccccc2)c(-c2ccccc2)[nH]1 |  | > 500 | Non-Toxic |  | 
Fc1ccccc1-c1nc(-c2ccc(Cl)cc2)c(-c2ccccc2)[nH]1 |  | > 500 | Non-Toxic |  | 
c1ccc(-c2nc(-c3ccc4ccccc4c3)[nH]c2-c2ccccc2)cc1 | Not Active |  | Non-Toxic |  | 
Fc1ccc(-c2nc(-c3ccc(Cl)cc3)c(-c3ccccc3)[nH]2)cc1 |  | 28 | Non-Toxic | 6.5 | <10
COc1ccc(-c2nc(-c3ccc(Br)cc3)c(-c3ccccc3)[nH]2)cc1 |  | 20.3 | Non-Toxic | 1.5 | <10
Clc1ccc(-c2nc(-c3ccccc3)[nH]c2-c2ccccc2)cc1 |  | > 500 | Non-Toxic |  | 
Fc1ccccc1-c1nc(-c2ccccc2)c(-c2ccccc2)[nH]1 |  | > 500 | Non-Toxic |  | 
c1ccc(-c2nc(-c3c[nH]c4ccccc34)[nH]c2-c2ccccc2)cc1 |  | 72.8 | Non-Toxic |  | 
COc1ccc(-c2nc(-c3ccc(Cl)cc3)c(-c3ccccc3)[nH]2)cc1 |  | 20.5 | Non-Toxic | 11 | <10
O=[N+]([O-])c1cccc(-c2nc(-c3ccc(Cl)cc3)c(-c3ccccc3)[nH]2)c1 |  | > 500 | Non-Toxic |  | 
Brc1ccc(-c2nc(-c3ccccc3)c(-c3ccccc3)[nH]2)cc1 |  | 489 | Non-Toxic |  | 
CCN(CC)CCCC(C)Nc1ccnc2cc(Cl)ccc12 (configuration not stated) [CHLOROQUINE] |  | 16.9 |  |  | 

The next lines start with results.

IC50 [1] | IC50 ([1]; read-out: IC50) [µM] | Structure (SMILES) | Activity [2] | IC50 [3] [µM] | Activity [4] [%]
Not Active |  | O=[N+]([O-])c1ccccc1-c1nc(-c2ccccc2)c(-c2ccccc2)[nH]1 | Non-Toxic |  | 
Not Active |  | O=[N+]([O-])c1cccc(-c2nc(-c3ccccc3)c(-c3ccccc3)[nH]2)c1 | Non-Toxic |  | 
 | 401 | c1ccc(-c2nc(-c3ccco3)[nH]c2-c2ccccc2)cc1 | Non-Toxic |  | 
Not Active |  | COc1ccccc1-c1nc(-c2ccccc2)c(-c2ccccc2)[nH]1 | Non-Toxic |  | 
Not Active |  | Clc1cccc(-c2nc(-c3ccccc3)c(-c3ccccc3)[nH]2)c1 | Non-Toxic |  | 
 | > 500 | c1ccc(-c2nc(C3CCCCC3)[nH]c2-c2ccccc2)cc1 | Non-Toxic |  | 
 | 28.8 | Clc1ccc(-c2nc(-c3ccc(Br)cc3)[nH]c2-c2ccccc2)cc1 | Non-Toxic | 8 | <10
 | 39 | Clc1ccc(-c2nc(-c3ccc(Cl)cc3)c(-c3ccccc3)[nH]2)cc1 | Non-Toxic |  | 
 | 54.2 | Brc1ccc(-c2nc(-c3ccc(Br)cc3)c(-c3ccccc3)[nH]2)cc1 | Non-Toxic |  | 
Not Active |  | Brc1ccc(-c2nc(-c3ccccc3)[nH]c2-c2ccc(Br)cc2)cc1 | Non-Toxic | 13 | <10
Not Active |  | CCC(CC)c1nc(-c2ccccc2)c(-c2ccccc2)[nH]1 | Non-Toxic | 11 | <10
 | 294 | Brc1ccc(-c2nc(-c3ccccc3)[nH]c2-c2ccccc2)cc1 | Non-Toxic |  | 
Not Active |  | Fc1cccc(-c2nc(-c3ccccc3)c(-c3ccccc3)[nH]2)c1 | Non-Toxic |  | 

From ChEMBL document CHEMBL4699394, “Insights into structural and physicochemical properties required for beta-hematin inhibition of privileged triarylimidazoles” (RSC Med Chem, 2020)
